Experimental data: ChEMBL document CHEMBL4041514, “From pyrrolidinyl-benzodioxane to pyrrolidinyl-pyridodioxanes, or from unselective antagonism to selective partial agonism at α4β2 nicotinic acetylcholine receptor” (Eur J Med Chem, 2017)
Calls of active or inactive are those of the source. The calls are words filed in the database; no cut-off is given here.

Assays:
[1] = Displacement of [3H]epibatidine from rat cerebral cortex membrane alpha4beta2* nAChR pretreated for 5 mins followed by [3H]epibatidine addition after overnight incubation by beta counter
In short: (§1)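 Competition binding using [3H]epibatidine for rat cortex α4β2* and human α3β4 from transfected cells, and [125I]α-bungarotoxin for rat hippocampus α7*. Kd from three saturation experiments and Ki from three competition experiments. Fitted by nonlinear least squares (LIGAND) with an F test.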

[2] = target: T1, Neuronal acetylcholine receptor; alpha3/beta4 (Homo sapiens, UniProt P30926+P32297); experiment: Displacement of [3H]epibatidine from human alpha3beta4 nAChR expressed in HEK293 cells pretreated for 5 mins followed by [3H]epibatidine addition after overnight incubation by beta counter; assay type: cell-based; in short: as §1
T1 sequence (P30926 whole entry): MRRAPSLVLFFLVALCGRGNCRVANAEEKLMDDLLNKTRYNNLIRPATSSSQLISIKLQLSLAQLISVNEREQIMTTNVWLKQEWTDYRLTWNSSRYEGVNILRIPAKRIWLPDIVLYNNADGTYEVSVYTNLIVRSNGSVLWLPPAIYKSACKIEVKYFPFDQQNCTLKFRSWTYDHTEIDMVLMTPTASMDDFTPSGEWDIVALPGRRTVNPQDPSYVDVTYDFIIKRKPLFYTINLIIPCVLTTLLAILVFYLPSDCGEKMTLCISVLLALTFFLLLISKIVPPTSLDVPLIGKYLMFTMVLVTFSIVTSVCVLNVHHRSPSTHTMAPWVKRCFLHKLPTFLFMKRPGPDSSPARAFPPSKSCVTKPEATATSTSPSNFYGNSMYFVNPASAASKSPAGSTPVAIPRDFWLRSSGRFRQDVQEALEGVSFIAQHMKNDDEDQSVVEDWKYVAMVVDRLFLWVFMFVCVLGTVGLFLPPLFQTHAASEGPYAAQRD
T1 sequence (P32297 whole entry): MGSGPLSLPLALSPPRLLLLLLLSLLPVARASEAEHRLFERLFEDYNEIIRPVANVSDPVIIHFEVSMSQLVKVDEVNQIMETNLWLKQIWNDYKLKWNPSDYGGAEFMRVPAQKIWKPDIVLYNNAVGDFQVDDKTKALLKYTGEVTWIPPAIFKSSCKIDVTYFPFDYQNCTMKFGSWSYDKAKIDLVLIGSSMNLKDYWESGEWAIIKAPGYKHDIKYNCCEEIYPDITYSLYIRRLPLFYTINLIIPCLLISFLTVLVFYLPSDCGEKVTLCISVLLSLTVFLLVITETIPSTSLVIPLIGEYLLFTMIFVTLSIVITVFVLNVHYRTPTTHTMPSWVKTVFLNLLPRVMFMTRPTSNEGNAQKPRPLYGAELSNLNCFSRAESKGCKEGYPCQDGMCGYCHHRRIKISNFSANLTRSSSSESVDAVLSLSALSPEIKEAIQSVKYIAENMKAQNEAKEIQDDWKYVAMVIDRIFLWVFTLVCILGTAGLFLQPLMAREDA

[3] = Displacement of [125I]alpha-bungarotoxin from rat hippocampus membrane alpha7* nAChR pretreated for 5 mins followed by [125I]alpha-bungarotoxin addition after overnight incubation by gamma counter; in short: as §1
Rattus norvegicus = species on record: Rattus norvegicus; experiment: Selectivity ratio of Ki for displacement of [125I]alpha-bungarotoxin from rat hippocampus membrane alpha7* nAChR to Ki for displacement of [3H]epibatidine from rat cerebral cortex membrane alpha4beta2* nAChR
In short: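 Ki for rat hippocampal α7* ([125I]α-bungarotoxin competition) divided by Ki for rat cortical α4β2* ([3H]epibatidine competition). Each Ki comes from three competition experiments analysed by nonlinear least squares.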

[4] = Selectivity ratio of Ki for displacement of [3H]epibatidine from human alpha3beta4 nAChR expressed in HEK293 cells to Ki for displacement of [3H]epibatidine from rat cerebral cortex membrane alpha4beta2* nAChR; assay type: cell-based
In short: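 [3H]-epibatidine competition binding on native rat cerebral cortex membranes (α4β2*) and on membranes of HEK cells transiently transfected with human α3β4. Kd and Ki came from three saturation and three competition experiments each, fitted by nonlinear least squares (LIGAND) with F test. The ratio is α3β4 Ki divided by α4β2 Ki.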

[5] = target: T2, Neuronal acetylcholine receptor; alpha4/beta2 (Homo sapiens, UniProt P17787+P43681); experiment: Antagonist activity at human alpha4beta2 nAChR expressed in GH4CL cells by whole-cell patch clamp method; assay type: cell-based
T2 sequence (P17787 whole entry): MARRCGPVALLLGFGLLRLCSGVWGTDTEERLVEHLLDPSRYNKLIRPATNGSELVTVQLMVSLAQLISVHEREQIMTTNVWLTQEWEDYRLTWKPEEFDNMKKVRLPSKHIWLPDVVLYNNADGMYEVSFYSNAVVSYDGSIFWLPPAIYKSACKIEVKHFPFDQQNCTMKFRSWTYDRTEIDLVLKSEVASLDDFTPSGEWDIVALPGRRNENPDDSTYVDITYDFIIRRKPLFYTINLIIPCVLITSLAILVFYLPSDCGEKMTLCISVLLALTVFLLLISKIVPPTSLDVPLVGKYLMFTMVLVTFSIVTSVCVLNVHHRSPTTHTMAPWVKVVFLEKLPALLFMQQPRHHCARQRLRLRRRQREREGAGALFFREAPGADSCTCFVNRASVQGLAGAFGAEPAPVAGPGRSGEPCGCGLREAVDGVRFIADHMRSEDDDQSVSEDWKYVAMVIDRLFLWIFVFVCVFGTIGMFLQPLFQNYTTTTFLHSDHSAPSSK
T2 sequence (P43681 whole entry): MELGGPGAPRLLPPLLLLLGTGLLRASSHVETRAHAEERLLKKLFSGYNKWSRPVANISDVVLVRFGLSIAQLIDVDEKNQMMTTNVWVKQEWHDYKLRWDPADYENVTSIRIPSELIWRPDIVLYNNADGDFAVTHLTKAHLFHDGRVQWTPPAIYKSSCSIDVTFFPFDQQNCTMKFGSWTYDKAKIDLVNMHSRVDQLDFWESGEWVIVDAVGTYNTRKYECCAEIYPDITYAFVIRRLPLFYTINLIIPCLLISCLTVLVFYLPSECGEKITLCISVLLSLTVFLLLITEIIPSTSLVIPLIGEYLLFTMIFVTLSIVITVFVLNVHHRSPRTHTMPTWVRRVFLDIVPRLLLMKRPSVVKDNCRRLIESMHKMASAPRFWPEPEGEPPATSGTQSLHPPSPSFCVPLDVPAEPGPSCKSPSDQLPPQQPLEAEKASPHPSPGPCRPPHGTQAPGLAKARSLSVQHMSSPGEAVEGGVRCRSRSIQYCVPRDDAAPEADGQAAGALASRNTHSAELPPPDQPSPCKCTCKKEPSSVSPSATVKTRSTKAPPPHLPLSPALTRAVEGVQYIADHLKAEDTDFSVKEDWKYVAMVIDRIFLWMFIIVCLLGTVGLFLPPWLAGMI

[6] = target: T1, Neuronal acetylcholine receptor; alpha3/beta4; experiment: Antagonist activity at human alpha3beta4 nAChR expressed in GH4CL cells by whole-cell patch clamp method; assay type: cell-based
[7] = target: T2, Neuronal acetylcholine receptor; alpha4/beta2; experiment: Partial agonist activity at human alpha4beta2 nAChR expressed in GH4CL cells by whole-cell patch clamp method; assay type: cell-based
In short: (§2)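 Human receptor transiently transfected into GH4C1 pituitary cells. Agonist concentrations applied in sequence. Peak currents normalized to the 1 mM ACh response on the same cell. Fitted to a Hill equation, I = Imax([C]^nH/(EC50^nH+[C]^nH)), to give EC50, Imax and Hill coefficient.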

[8] = target: T1, Neuronal acetylcholine receptor; alpha3/beta4; experiment: Partial agonist activity at human alpha3beta4 nAChR expressed in GH4CL cells by whole-cell patch clamp method; assay type: cell-based; in short: as §2
[9] = target: T2, Neuronal acetylcholine receptor; alpha4/beta2; experiment: Partial agonist activity at human alpha4beta2 nAChR expressed in GH4CL cells by whole-cell patch clamp method relative to acetylcholine; assay type: cell-based; in short: as §2
[10] = target: Neuronal acetylcholine receptor; alpha4/beta2 (Rattus norvegicus, UniProt P09483+P12390); experiment: Displacement of [3H](-)cytisine from rat whole brain alpha4beta2 nAChR
Chain of Neuronal acetylcholine receptor; alpha4/beta2 (Rattus norvegicus, UniProt P09483+P12390) (P09483 whole entry): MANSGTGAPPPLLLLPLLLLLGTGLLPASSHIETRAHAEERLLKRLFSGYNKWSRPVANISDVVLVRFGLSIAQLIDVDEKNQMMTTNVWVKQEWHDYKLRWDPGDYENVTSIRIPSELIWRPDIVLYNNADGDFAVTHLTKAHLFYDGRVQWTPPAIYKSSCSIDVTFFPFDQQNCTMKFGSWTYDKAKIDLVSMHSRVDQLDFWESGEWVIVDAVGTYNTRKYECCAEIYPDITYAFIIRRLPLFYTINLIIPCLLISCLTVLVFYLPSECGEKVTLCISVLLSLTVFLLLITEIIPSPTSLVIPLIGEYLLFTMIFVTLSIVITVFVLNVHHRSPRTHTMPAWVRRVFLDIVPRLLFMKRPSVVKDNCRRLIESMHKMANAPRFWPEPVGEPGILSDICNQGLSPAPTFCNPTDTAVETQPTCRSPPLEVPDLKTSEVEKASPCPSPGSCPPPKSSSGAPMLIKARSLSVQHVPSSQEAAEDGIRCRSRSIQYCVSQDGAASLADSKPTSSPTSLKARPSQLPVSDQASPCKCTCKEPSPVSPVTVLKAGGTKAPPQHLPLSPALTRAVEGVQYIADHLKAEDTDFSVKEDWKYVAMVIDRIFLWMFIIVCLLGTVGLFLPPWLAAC
Chain of Neuronal acetylcholine receptor; alpha4/beta2 (Rattus norvegicus, UniProt P09483+P12390) (P12390 whole entry): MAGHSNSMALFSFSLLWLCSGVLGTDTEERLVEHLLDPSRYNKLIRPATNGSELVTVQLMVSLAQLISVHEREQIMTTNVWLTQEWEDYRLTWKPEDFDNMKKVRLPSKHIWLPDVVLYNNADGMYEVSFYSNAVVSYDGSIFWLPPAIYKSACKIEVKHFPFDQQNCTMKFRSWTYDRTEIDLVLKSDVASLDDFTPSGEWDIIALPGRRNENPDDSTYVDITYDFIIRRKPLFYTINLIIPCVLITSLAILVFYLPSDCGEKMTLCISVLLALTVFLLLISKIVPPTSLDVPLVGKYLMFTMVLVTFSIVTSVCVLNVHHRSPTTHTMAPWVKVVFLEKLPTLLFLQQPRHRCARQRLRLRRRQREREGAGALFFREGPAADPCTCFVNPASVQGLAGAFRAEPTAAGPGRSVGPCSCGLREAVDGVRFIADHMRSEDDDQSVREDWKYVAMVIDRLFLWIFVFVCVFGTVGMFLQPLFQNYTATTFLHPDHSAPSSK

| Structure (SMILES) | Ki [1] | Ki [2] | Ki [3] | Ratio Ki (Rattus norvegicus) | Ratio Ki [4] | also measured |
| --- | --- | --- | --- | --- | --- | --- |
| CN1CCC[C@H]1[C@H]1COc2ccncc2O1 | 3.6 µM | 8.9 µM | – | – | – | – |
| CN1CCC[C@H]1[C@@H]1COc2ccncc2O1 | 1.64 µM | 5.8 µM | – | – | – | – |
| CN1CCC[C@H]1[C@H]1COc2ncccc2O1 | 30.4 µM | 22 µM | > 10 µM | – | – | – |
| CN1CCC[C@H]1[C@H]1COc2ccc(O)cc2O1 | 0.012 µM | 0.31 µM | 0.43 µM | 36 | 26 | – |
| CN1CCC[C@H]1[C@@H]1COc2ccccc2O1 | 0.26 µM | 1.2 µM | 21 µM | 81 | 5 | IC50 [5]: 5.36 to 5.4 µM; IC50 [6]: 2.78 to 2.8 µM; Activity [7]: inactive; Activity [8]: inactive |
| CN1CCC[C@H]1[C@H]1COc2ccccc2O1 | 0.47 µM | 8.2 µM | 14.6 µM | – | – | – |
| COc1ccc(O)cc1OC[C@@H]1CCCN1C | 0.019 µM | – | 1.15 µM | 60 | 14 | – |
| CN1CCC[C@H]1[C@@H]1COc2ncccc2O1 | 0.41 µM | 16.2 µM | 89 µM | 215 | 39 | %max [9]: 24.2%; EC50 [7]: 10.1 µM |
| CN1CCC[C@H]1[C@H]1COc2cccnc2O1 | 30 µM | – | 12 µM | – | – | – |
| CN1CCC[C@H]1[C@@H]1COc2cccnc2O1 | 43 µM | – | 24 µM | – | – | – |
| C[C@@H](Oc1cccc(O)c1)[C@@H]1CCCN1C | 0.011 µM | – | 0.057 µM | 5 | 23 | – |
| CN1CCC[C@H]1c1cc2ccccc2o1 | – | – | – | – | – | Ki [10]: 0.16 µM |
